Read-outs that look alike come from different tables or passages of the source.
What was measured:
U266 B1 = test: alamarBlue cell proliferation assay; format: cell-based; details: Homo sapiens, U-266
In short: (§1)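 Cell lines from ATCC or DSMZ were cultured per supplier's instructions and STR-authenticated. MV-4-11B is a clone of MV-4-11 carrying heterozygous TP53 c.742C>T (p.R248W). Cells were exposed to test compound in 96-well format, and viability was read after incubation with alamarBlue.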

OPM-2 GFP = test: alamarBlue cell proliferation assay; format: cell-based; details: Homo sapiens
In short: (§2)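 Leukemia, lymphoma and myeloma lines (from ATCC or DSMZ, grown per supplier instructions, STR-authenticated; GFP-labelled sublines where stated) were incubated with test compound in 96-well flat-bottom plates. Viability was read by alamarBlue conversion, and EC50 was taken from the concentration-response.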

OPM-2 = test: alamarBlue cell proliferation assay; format: cell-based; details: Homo sapiens
In short: as §2

SU-DHL6 = test: alamarBlue cell proliferation assay; format: cell-based; details: Homo sapiens, SU-DHL-6
In short: as §1

OCI-Ly3 = test: alamarBlue cell proliferation assay; format: cell-based; details: Homo sapiens
In short: as §2

MOLP-8 GFP = test: alamarBlue cell proliferation assay; format: cell-based; details: Homo sapiens
In short: as §2

SR-786 = test: alamarBlue cell proliferation assay; format: cell-based
In short: as §2

SU-DHL4 = test: alamarBlue cell proliferation assay; format: cell-based; details: Homo sapiens, SU-DHL-4
In short: as §2

K562 = test: alamarBlue cell proliferation assay; format: cell-based; details: Homo sapiens
In short: as §2

MOLM-13 GFP = test: alamarBlue cell proliferation assay; format: cell-based; details: Homo sapiens
In short: as §2

MOLM-13 = test: alamarBlue cell proliferation assay; format: cell-based; details: Homo sapiens
In short: as §2

THP-1 GFP = test: alamarBlue cell proliferation assay; format: cell-based; details: Homo sapiens
In short: as §1

RI-1 = test: alamarBlue cell proliferation assay; format: cell-based
In short: as §2

RC-K8 = test: alamarBlue cell proliferation assay; format: cell-based; details: Homo sapiens, RCK8
In short: as §2

U-2932 = test: alamarBlue cell proliferation assay; format: cell-based; details: Homo sapiens, U2932
In short: as §1

MOLT-4 = test: alamarBlue cell proliferation assay; format: cell-based; details: Homo sapiens
In short: as §2

HL-60 = test: alamarBlue cell proliferation assay; format: cell-based; details: Homo sapiens
In short: as §2

MOLM-1 = test: alamarBlue cell proliferation assay; format: cell-based
In short: as §2

OCI-Ly7 = test: alamarBlue cell proliferation assay; format: cell-based; details: Homo sapiens
In short: as §2

THP-1 AML cells = test: disseminated AML xenograft efficacy study; format: in vivo, CIEA-NOG mice; details: BI 894999 daily, 4 mg/kg p.o.
Kasumi-3 = test: alamarBlue cell proliferation assay; format: cell-based
In short: as §2

Hexim1 mRNA = Hexim1 mRNA in blood of xenograft bearing mice; format: in vivo; details: 24 h after dosing; MV-4-11B xenograft bearing mice
In short: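 Mice bearing subcutaneous MV-4-11B xenografts were dosed daily with vehicle or test compound at 2, 4 or 12 mg/kg, and blood was collected on the indicated treatment days. Total RNA was isolated with TRI reagent, and 500 ng was reverse-transcribed. Hexim1 transcript was quantified by SYBR Green qRT-PCR.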

SKM-1 = test: alamarBlue cell proliferation assay; format: cell-based; details: Homo sapiens
In short: as §2

J.RT3-T3.5 = test: alamarBlue cell proliferation assay; format: cell-based; details: Homo sapiens
In short: as §2

[1] = test system: p-Ser2 POL-II in MV-4-11B cells; test: p-Ser2 POL-II custom MSD assay; format: cell-based; details: 35 nM BI 894999, 2 h
In short: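 MV-4-11B cells were treated for 2 h with single agents or their combination. Phospho-Ser2 RNA Pol II was quantified with a custom Meso Scale Discovery multi-array assay.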

MM.1R = test: alamarBlue cell proliferation assay; format: cell-based
In short: as §2

Pfeiffer = test: alamarBlue cell proliferation assay; format: cell-based; details: Homo sapiens
In short: as §2

HBL-1 = test: alamarBlue cell proliferation assay; format: cell-based; details: HBL1
In short: as §2

RPMI 8226 = test: alamarBlue cell proliferation assay; format: cell-based; details: Homo sapiens
In short: as §2

[2] = test system: MM primary patient samples; test: proliferation of ex vivo-treated primary patient samples; format: cell-based; details: Homo sapiens
NCI-H929 = test: alamarBlue cell proliferation assay; format: cell-based; details: Homo sapiens
In short: as §2

MV-4-11B GFP = test: alamarBlue cell proliferation assay; format: cell-based
In short: as §2

MV-4-11B cells = test: FACS cell cycle profile; format: cell-based; details: 72 h, 30 nM and 100 nM
TMD8 = test: alamarBlue cell proliferation assay; format: cell-based; details: Homo sapiens
In short: as §1

HuT78 = test: alamarBlue cell proliferation assay; format: cell-based; details: Homo sapiens
In short: as §2

BRD2/3/4 and BRDT = test: BROMOscan ligand-binding site-directed competition assay
DERL-2 = test: alamarBlue cell proliferation assay; format: cell-based; details: T-cell
In short: as §2

MHH-PREB-1 = test: alamarBlue cell proliferation assay; format: cell-based; details: Homo sapiens
In short: as §2

MV-4-11B = test: alamarBlue cell proliferation assay; format: cell-based, human; details: Homo sapiens
In short: as §1

MOLT-3 = test: alamarBlue cell proliferation assay; format: cell-based; details: Homo sapiens
In short: as §2

MOLP-8 = test: alamarBlue cell proliferation assay; format: cell-based; details: Homo sapiens
In short: as §2

AMO-1 = test: alamarBlue cell proliferation assay; format: cell-based; details: Homo sapiens, AMO1
In short: as §2

CNc1nc(-c2nc3ccc(N4CCN(C)CC4)cc3n2Cc2ccccc2)cn2c(C)nnc12 [BI 894999]
EC50 (U266 B1): 14.3 ± 7.4 nM
EC50 (OPM-2 GFP): 12 nM
EC50 (OPM-2): 8.9 ± 4.7 nM
EC50 (SU-DHL6): 13.4 ± 1.2 nM
EC50 (OCI-Ly3): 8.2 ± 2.3 nM
EC50 (MOLP-8 GFP): 21.5 ± 10.8 nM
EC50 (SR-786): 77.3 ± 17.3 nM
EC50 (SU-DHL4): 13.3 ± 4.5 nM
EC50 (K562): > 10000 nM
EC50 (MOLM-13 GFP): 14.3 nM
EC50 (MOLM-13): 12.8 ± 3.4 nM
EC50 (THP-1 GFP): 4.1 ± 2 nM
EC50 (RI-1): 6.2 ± 1.9 nM
EC50 (RC-K8): 7.8 ± 0.9 nM
EC50 (U-2932): 4.3 ± 2.1 nM
EC50 (MOLT-4): 40.7 ± 28.7 nM
EC50 (HL-60): 2.7 ± 0.1 nM
EC50 (MOLM-1): 53.4 ± 34.8 nM
EC50 (OCI-Ly7): 14.2 ± 6.4 nM
survival prolongation (THP-1 AML cells): 22 days
EC50 (Kasumi-3): 3.4 ± 1.5 nM
Hexim1 levels in blood (Hexim1 mRNA): back to baseline
EC50 (SKM-1): 10.2 ± 1.5 nM
EC50 (J.RT3-T3.5): 11 ± 4 nM
p-Ser2 POL-II levels [1]: ~ 86 % of control
EC50 (MM.1R): 2.5 ± 2.1 nM
EC50 (Pfeiffer): 10.7 ± 2.7 nM
EC50 (HBL-1): 7.1 ± 5.2 nM
EC50 (RPMI 8226): 25 ± 9 nM
EC50 ([2]; read-out: BI 894999 EC50, MM Patient 1): 52 nM
EC50 ([2]; read-out: BI 894999 EC50, MM Patient 2): 15 nM
EC50 ([2]; read-out: BI 894999 EC50, MM Patient 3): 7 nM
EC50 ([2]; read-out: BI 894999 EC50, MM Patient 4): > 2000 nM
EC50 ([2]; read-out: BI 894999 EC50, MM Patient 5): 500 nM
EC50 ([2]; read-out: BI 894999 EC50, MM Patient 6): 421 nM
EC50 ([2]; read-out: BI 894999 EC50, MM Patient 7): 54 nM
EC50 ([2]; read-out: BI 894999 EC50, MM Patient 8): 3 nM
EC50 ([2]; read-out: BI 894999 EC50, MM Patient 9): 21 nM
EC50 ([2]; read-out: BI 894999 EC50, MM Patient 10): 1 nM
EC50 ([2]; read-out: BI 894999 EC50, MM Patient 11): 57 nM
EC50 ([2]; read-out: BI 894999 EC50, MM Patient 12): 1360 nM
EC50 ([2]; read-out: BI 894999 EC50, MM Patient 13): 2 nM
EC50 ([2]; read-out: BI 894999 EC50, MM Patient 14): 275 nM
EC50 ([2]; read-out: BI 894999 EC50, MM Patient 15): 352 nM
EC50 (NCI-H929): 3.6 ± 2 nM
EC50 (MV-4-11B GFP): 2.9 ± 0.9 nM
cell cycle effect (MV-4-11B cells): G1 arrest
EC50 (TMD8): 9.7 ± 3.7 nM
EC50 (HuT78): 7.1 ± 3.7 nM
Kd (BRD2/3/4 and BRDT; BRD2/3/4 and BRDT, 24 bromodomains tested): 0.49 to 1.6 nM
selectivity vs. BRD4-BD1 (BRD2/3/4 and BRDT; other bromodomains of the panel (n = 24) vs. BRD4-BD1): ≥ 200 fold
EC50 (DERL-2): 10.6 ± 9.5 nM
EC50 (MHH-PREB-1): 24.4 ± 1.2 nM
EC50 (MV-4-11B): 6.8 ± 4 nM
EC50 (MV-4-11B; read-out: anti-proliferative EC50): 10 nM
EC50 (MOLT-3): 14.4 ± 6.5 nM
EC50 (MOLP-8): 5.3 ± 2.8 nM
EC50 (AMO-1): 28 ± 15 nM

Source: PMC5955861 (Oncogene, 2018)
